In brackets after ≈: the same amount, converted by molar mass.
Assays:
[1] = n-octanol/water partition coefficient, shake flask method; type: physicochemical
How it was run: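 Shake-flask method: n-octanol and water were mutually presaturated (24 h shaking, 4000 rpm 10 min). The compound was dissolved in water-saturated octanol and mixed with an equal volume of octanol-saturated water. The mixture was shaken at 100 times/min at 25 °C for 24 h and centrifuged at 4000 rpm for 10 min. Both phases were diluted and quantified by HPLC (UV 230 nm), and P was calculated as C(oil)/C(water).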

[2] = Solubility study; type: physicochemical; conditions: doubly distilled water, 25 °C, thermodynamic from solid
How it was run: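 Excess solid was placed in doubly distilled water and shaken at 100 times/min at 25 °C for 24 h. It then stood a further 24 h at 25 °C and was centrifuged. The supernatant was assayed by HPLC on a Polar-RP column at 35 °C, with UV at 230 nm and pH 2.5 phosphate buffer/acetonitrile.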

[3] = Transport across hRMECs monolayer cells; type: in vitro ADME; conditions: human
How it was run: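 hRMEC monolayers were grown on 24-well 0.4 μm polycarbonate Transwells and used at TEER 200 Ω. After rinsing, 100 μmol/L compound in 37 °C HBSS was added apically. Basolateral samples were taken at 30, 60, 120, 240 and 360 min with replacement and analysed by HPLC (UV 230 nm). Papp=(ΔQ/Δt)/(A×C0), with A 0.33 cm², n=3. The ratio is Papp test/Papp fluorescein; a competition set used 24 h pre-incubation with 10 mmol/L taurine in both chambers.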

[4] = Transport across ARPE-19 monolayer cells; type: in vitro ADME; conditions: human
How it was run: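 ARPE-19 cells were seeded at 2.5×10⁵ cells/insert on 12-well 0.4 μm polycarbonate Transwells and used once TEER reached 150 Ω. After two HBSS rinses, 100 μmol/L compound in 37 °C HBSS was added apically. Basolateral samples were taken at 30, 60, 120, 240 and 360 min with replacement and analysed by HPLC. Papp=(ΔQ/Δt)/(A×C0), with A 1.12 cm², n=3. The ratio is Papp test/Papp fluorescein; a competition set used 24 h pre-incubation with 10 mmol/L taurine.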

[5] = test system: ARPE-19; assay: Cellular internalization by confocal scanning microscopy; type: cell-based; conditions: ARPE-19, 100 μmol/L, 37 °C
How it was run: (§1)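 Cells were seeded on confocal dishes at 5×10³ cells/well and grown 24 h at 37 °C. They were then exposed to 100 μmol/L test compound or fluorescein for 2 h or 6 h, and washed three times with HBSS. Intracellular fluorescence was imaged by laser scanning confocal microscopy, with excitation at 488 nm for fluorescein and 405 nm for the conjugate.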

[6] = test system: hRMECs; assay: as above; type: cell-based, human; conditions: 100 μmol/L, 37 °C
How it was run: as §1

O=C1OC2(c3ccc(O)cc3Oc3cc(O)ccc32)c2ccccc21 [Fluorescein]
logP at 24 h [1]: 1.55 | solubility at 24 h [2]: 6.75 µg/mL (≈ 20.3 µM) | Papp at 360 min, 100 μmol/L [3]: 7.23 ± 0.92 ×10⁻⁶ cm/s | Papp at 360 min, 100 μmol/L [4]: 5.56 ± 0.8 ×10⁻⁶ cm/s | intracellular fluorescence (cellular uptake) ([5]; 2 h): strong fluorescence | intracellular fluorescence (cellular retention) ([5]; 6 h): almost no fluorescein was observed | intracellular fluorescence (cellular uptake) ([6]; 2 h): strong fluorescence | intracellular fluorescence (cellular retention) ([6]; 6 h): almost no fluorescein was observed

From PMC4629109 (Acta Pharmaceutica Sinica. B, 2014)
